Data as given in ChEMBL document CHEMBL4425133, “Discovery and Pharmacokinetic and Pharmacological Properties of the Potent and Selective MET Kinase Inhibitor 1-{6-[6-(4-Fluorophenyl)-[1,2,4]triazolo[4,3-b]pyridazin-3-ylsulfanyl]benzothiazol-2-yl}-3-(2-morpholin-4-ylethyl)urea (SAR125844)” (J Med Chem, 2016).
Converted amounts (≈) assume the structure as drawn. The source made the active and inactive calls. The rule behind the calls is not given here.

How the values were obtained:
[1] = molecular target: Hepatocyte growth factor receptor (Homo sapiens, UniProt P08581, L1195V); assay: Inhibition of phosphorylated MET L1195V mutant (unknown origin) pre-incubated for 30 mins before biotinylated poly(glutamate-alanine-tyrosine) peptide addition and measured after 5 mins by HTRF assay
Sequence of Hepatocyte growth factor receptor (Homo sapiens, UniProt P08581, L1195V) (P08581 25-1390 L1195V limits assumed): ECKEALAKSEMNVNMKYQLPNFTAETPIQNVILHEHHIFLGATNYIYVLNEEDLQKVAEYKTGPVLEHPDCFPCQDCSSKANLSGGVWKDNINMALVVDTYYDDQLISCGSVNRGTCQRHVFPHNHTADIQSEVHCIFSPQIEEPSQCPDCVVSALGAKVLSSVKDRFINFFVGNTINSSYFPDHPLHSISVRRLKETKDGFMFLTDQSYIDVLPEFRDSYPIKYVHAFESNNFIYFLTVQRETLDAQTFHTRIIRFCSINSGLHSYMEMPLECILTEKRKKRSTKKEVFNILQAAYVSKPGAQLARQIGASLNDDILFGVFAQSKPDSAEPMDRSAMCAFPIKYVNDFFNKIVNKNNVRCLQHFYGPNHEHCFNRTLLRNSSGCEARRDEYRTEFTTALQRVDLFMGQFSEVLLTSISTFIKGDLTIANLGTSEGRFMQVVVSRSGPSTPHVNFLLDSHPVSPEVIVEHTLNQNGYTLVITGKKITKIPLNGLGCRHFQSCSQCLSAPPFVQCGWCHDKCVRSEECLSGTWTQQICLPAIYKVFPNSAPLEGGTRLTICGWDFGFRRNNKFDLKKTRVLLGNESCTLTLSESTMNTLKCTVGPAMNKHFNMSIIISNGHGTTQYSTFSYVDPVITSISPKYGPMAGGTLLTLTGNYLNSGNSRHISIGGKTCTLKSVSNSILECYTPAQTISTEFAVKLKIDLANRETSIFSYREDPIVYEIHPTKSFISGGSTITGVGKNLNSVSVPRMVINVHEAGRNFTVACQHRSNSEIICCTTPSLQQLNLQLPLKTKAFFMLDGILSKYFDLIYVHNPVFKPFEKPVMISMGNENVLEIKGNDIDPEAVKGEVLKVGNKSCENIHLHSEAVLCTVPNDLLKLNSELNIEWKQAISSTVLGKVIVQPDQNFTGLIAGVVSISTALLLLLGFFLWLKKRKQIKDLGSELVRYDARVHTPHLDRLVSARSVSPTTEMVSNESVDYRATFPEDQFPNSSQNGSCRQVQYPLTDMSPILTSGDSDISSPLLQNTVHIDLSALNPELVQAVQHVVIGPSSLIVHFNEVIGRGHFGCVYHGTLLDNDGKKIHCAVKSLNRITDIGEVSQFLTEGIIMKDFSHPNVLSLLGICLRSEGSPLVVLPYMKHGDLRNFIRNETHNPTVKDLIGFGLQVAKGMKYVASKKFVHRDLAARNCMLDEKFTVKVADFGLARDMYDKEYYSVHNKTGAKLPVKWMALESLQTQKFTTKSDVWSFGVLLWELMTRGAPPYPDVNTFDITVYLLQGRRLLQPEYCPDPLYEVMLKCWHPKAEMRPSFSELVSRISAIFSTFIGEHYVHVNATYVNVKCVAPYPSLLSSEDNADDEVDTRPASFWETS

[2] = molecular target: T1, Hepatocyte growth factor receptor (Homo sapiens, UniProt P08581); assay: Inhibition of wild type phosphorylated MET (unknown origin) pre-incubated for 30 mins before biotinylated poly(glutamate-alanine-tyrosine) peptide addition and measured after 5 mins by HTRF assay
T1 sequence (P08581 whole entry): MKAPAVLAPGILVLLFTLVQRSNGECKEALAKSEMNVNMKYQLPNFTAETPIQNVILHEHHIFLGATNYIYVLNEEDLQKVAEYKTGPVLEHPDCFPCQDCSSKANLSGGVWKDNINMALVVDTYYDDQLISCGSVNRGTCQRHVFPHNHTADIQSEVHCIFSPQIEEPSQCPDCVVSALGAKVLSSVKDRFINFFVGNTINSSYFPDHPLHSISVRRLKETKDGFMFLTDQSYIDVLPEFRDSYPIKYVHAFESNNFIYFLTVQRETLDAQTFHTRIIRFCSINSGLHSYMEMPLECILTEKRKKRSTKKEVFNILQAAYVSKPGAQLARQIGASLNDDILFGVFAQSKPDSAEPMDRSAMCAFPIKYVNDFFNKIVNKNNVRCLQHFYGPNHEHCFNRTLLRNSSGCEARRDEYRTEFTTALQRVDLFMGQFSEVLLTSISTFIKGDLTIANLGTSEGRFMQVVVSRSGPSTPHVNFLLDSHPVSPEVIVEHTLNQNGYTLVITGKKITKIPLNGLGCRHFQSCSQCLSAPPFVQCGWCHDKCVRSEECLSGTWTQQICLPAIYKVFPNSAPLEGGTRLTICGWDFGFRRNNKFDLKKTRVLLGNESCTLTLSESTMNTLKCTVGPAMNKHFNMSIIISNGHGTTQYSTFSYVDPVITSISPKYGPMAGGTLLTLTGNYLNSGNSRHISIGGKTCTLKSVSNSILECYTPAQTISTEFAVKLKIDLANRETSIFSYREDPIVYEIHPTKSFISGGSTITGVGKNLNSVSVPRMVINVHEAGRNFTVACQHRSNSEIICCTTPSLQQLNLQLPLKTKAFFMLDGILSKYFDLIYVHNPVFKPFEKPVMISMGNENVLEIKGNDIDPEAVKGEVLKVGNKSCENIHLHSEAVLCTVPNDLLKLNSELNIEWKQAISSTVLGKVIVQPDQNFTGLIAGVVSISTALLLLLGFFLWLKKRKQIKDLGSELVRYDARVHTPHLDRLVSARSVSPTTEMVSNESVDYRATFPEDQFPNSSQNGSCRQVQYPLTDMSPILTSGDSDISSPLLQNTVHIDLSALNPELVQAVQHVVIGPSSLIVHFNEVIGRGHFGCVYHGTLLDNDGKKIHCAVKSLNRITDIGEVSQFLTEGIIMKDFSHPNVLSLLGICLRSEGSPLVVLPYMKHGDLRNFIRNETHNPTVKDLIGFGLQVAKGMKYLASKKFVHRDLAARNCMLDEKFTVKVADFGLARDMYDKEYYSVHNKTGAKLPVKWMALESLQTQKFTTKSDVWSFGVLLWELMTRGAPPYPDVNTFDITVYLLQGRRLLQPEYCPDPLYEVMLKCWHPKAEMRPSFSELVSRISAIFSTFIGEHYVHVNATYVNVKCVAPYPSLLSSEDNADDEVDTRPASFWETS

[3] = molecular target: Hepatocyte growth factor receptor (Homo sapiens, UniProt P08581, Y1230H); assay: Inhibition of phosphorylated MET Y1230H mutant (unknown origin) pre-incubated for 30 mins before biotinylated poly(glutamate-alanine-tyrosine) peptide addition and measured after 5 mins by HTRF assay
Sequence of Hepatocyte growth factor receptor (Homo sapiens, UniProt P08581, Y1230H) (P08581 25-1390 Y1230H limits assumed): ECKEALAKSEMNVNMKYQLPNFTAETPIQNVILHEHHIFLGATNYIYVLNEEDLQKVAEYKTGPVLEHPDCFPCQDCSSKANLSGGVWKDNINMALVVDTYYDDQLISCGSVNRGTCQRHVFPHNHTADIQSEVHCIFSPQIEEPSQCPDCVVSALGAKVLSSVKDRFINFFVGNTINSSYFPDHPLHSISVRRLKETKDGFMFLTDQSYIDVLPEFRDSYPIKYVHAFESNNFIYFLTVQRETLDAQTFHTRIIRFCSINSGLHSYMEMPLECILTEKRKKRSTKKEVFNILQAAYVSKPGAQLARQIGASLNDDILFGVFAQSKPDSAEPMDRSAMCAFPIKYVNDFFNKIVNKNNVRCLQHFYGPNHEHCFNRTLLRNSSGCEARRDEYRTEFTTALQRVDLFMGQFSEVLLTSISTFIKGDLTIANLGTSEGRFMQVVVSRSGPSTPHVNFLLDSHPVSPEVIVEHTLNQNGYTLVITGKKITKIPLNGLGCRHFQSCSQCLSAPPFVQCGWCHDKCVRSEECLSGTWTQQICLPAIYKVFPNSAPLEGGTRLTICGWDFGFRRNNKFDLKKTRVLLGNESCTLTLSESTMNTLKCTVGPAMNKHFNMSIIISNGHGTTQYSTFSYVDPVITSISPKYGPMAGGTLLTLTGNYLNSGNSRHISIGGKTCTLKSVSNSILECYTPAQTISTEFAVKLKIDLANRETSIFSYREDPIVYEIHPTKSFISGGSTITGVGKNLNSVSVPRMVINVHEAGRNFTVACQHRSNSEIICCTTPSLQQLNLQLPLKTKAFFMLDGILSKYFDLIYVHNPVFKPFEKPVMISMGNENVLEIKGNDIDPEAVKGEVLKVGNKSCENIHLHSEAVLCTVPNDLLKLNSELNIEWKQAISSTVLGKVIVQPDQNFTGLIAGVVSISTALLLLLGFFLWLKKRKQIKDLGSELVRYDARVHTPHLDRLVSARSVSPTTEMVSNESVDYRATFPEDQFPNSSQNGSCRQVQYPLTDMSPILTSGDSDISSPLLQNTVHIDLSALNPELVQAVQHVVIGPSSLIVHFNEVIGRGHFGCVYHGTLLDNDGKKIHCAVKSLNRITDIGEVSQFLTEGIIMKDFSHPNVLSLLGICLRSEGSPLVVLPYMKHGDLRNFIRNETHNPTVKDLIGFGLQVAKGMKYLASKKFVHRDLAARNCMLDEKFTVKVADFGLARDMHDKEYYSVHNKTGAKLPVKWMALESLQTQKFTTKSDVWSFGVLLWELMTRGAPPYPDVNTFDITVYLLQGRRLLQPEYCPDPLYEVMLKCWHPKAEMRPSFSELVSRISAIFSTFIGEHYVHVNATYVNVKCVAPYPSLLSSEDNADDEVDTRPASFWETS

[4] = molecular target: T1, Hepatocyte growth factor receptor; assay: Inhibition of phosphorylated MET in human MKN45 cells assessed as reduction in pMET Y1230/1234/1235 level incubated for 1 hr by ELISA; type: cell-based
Outline: (§1)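 MKN-45 is a MET-amplified human gastric tumour cell line.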

[5] = Lipophilicity, log D of the compound by HPLC method; type: physicochemical
MKN-45 = assay: Antiproliferative activity against human MKN45 cells assessed as reduction in [14C]-thymidine incorporation incubated for 96 hrs by beta counting method; type: functional, cell-based; conditions: for IC50: MKN-45, 96 h; outline: as §1
[6] = molecular target: Hepatocyte growth factor receptor (Homo sapiens, UniProt P08581, M1250T); assay: Inhibition of phosphorylated MET M1250T mutant (unknown origin) pre-incubated for 30 mins before biotinylated poly(glutamate-alanine-tyrosine) peptide addition and measured after 5 mins by HTRF assay
[7] = Equilibrium solubility in phosphate buffer in absence of 10% Labrasol at pH 7.4; type: physicochemical
[8] = Equilibrium solubility in phosphate buffer in presence of 10% Labrasol at pH 7.4; type: physicochemical; conditions: phosphate buffer with 10% Labrasol
Tubulin = assay: Binding affinity to tubulin (unknown origin); type: protein-complex assay, Homo sapiens
[9] = molecular target: Cyclin-dependent kinase 9 (Homo sapiens, UniProt P50750); assay: Inhibition of CDK9 (unknown origin)
Sequence of Cyclin-dependent kinase 9 (P50750 whole entry): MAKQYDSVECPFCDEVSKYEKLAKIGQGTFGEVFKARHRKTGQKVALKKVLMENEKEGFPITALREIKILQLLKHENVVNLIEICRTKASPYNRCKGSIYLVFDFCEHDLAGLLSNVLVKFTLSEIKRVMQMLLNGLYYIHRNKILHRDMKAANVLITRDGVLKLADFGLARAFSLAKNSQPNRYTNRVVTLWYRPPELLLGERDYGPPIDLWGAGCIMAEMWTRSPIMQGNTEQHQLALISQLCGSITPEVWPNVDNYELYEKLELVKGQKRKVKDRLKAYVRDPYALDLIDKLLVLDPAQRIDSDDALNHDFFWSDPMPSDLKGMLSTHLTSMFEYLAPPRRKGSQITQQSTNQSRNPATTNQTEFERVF

[10] = Genotoxicity in Salmonella typhimurium by Ames test; type: toxicity; conditions: salmonella enterica subsp. enterica serovar typhimurium
[11] = Apparent permeability from apical to basolateral side in human Caco2/TC7 cells at 20 uM by liquid chromatography-tandem mass spectrometry; conditions: Caco-2
Cytochrome P450 3A4 [12] = molecular target: T2, Cytochrome P450 3A4 (Homo sapiens, UniProt P08684); assay: Inhibition of human recombinant CYP3A4 co-expressed with human P450 reductase and human b5 reductase assessed as reduction in 7-Hydroxyquinoline production using 7-benzyloxyquinoline as substrate and NADPH incubated for 15 mins by fluorimetry; type: ADME
T2 sequence (P08684 whole entry): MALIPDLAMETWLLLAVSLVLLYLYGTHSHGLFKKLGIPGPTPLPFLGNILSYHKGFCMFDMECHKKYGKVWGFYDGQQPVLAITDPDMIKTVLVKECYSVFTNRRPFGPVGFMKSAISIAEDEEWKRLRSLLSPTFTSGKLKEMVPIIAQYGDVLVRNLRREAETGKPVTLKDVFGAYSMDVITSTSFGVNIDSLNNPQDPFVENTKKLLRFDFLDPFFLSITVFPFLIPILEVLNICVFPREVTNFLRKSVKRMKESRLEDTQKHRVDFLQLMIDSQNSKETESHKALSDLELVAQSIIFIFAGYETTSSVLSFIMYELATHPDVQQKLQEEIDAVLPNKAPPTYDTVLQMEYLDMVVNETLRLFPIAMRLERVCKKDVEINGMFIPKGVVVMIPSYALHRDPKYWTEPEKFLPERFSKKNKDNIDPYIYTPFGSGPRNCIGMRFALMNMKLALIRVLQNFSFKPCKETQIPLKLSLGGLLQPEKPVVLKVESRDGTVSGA

Cytochrome P450 3A4 [13] = molecular target: T2, Cytochrome P450 3A4; assay: Mechanism based time dependent inhibition of human recombinant CYP3A4 co-expressed with human P450 reductase and human b5 reductase assessed as reduction in 7-Hydroxyquinoline production using 7-benzyloxyquinoline as substrate and NADPH measured every 3 mins for 15 mins by fluorimetry; type: ADME; conditions: recombinant enzyme, 0.25 h
[14] = Oral bioavailability in mouse; type: ADME, organism-based; conditions: in vivo
[15] = Drug metabolism in human hepatic microsomes at 5 uM incubated for 20 mins in presence of NADPH by liquid chromatography-tandem mass spectrometry; type: ADME, Microsome; conditions: liver microsomes, read-out: Drug metabolism
[16] = molecular target: T1, Hepatocyte growth factor receptor; assay: Binding affinity to MET (unknown origin) by isothermal titration calorimetry

Row | IC50 [1] [nM] | IC50 [2] [nM] | IC50 [3] [nM] | IC50 [4] [nM] | logD [5] | IC50 (MKN-45) [nM] | IC50 [6] [nM] | solubility thermodynamic [7] [µM] | solubility thermodynamic [8] [µM] | IC50 (Tubulin) [nM] | inhibition [4] | IC50 [9] [nM] | Papp A→B at 20 µM [11] [×10⁻⁶ cm/s] | IC50 (Cytochrome P450 3A4 [12]) [nM] | INH (Cytochrome P450 3A4 [13]) [%/min] | bioavailability [14] [%] | metabolised at 20 min, 5 µM [15] [%] | Kd [16] [nM] | SMILES | inhibition (MKN-45) | Activity [10]
1 | 835 | 20 | > 10000 | 13 | 4.1 | 45 | 455 | < 1 | 543 | – | – | – | – | – | – | – | – | – | Fc1ccc(-c2ccc3nnc(Sc4ccc5nc(NCCN6CCOCC6)sc5c4)n3n2)cc1 | – | –
2 | – | 10 | – | – | 3.8 | – | – | – | – | 2000 | Active | > 10000 | – | – | – | – | – | – | COC(=O)Nc1nc2cc(Sc3nnc4ccc(-c5ccc(F)cc5)nn34)ccc2[nH]1 | Active | Toxic
3 | – | 5 | – | – | – | – | – | – | – | – | – | 6 | – | – | – | – | – | – | COCCNC(=O)Nc1nc2cc(OS(=O)(=O)c3c(F)cccc3F)ccc2[nH]1 | – | –
4 | – | 2 | 252 | – | – | – | – | < 2 | 500 | – | – | – | 9.8 | 2700 | -4.6 | 17 | 23 | 0.6 | O=C(NCCN1CCOCC1)Nc1nc2ccc(Sc3nnc4ccc(OC5CCCCC5)nn34)cc2s1 | – | –
5 | – | 29 | 4800 | – | – | – | – | 70 (≈ 32 µg/mL) | 1070 | – | – | – | – | 34000 | -2.3 | – | 11 | 12 | O=C(NCCN1CCOCC1)Nc1nc2ccc(Sc3nnc4cccnn34)cc2s1 | – | –
6 | 61 | 3 | 883 | 4 | 4.7 | 7 | 13 | < 1 | 64 | – | – | – | – | – | – | – | – | – | O=C(Nc1nc2ccc(Sc3nnc4ccc(-c5ccc(F)cc5)nn34)cc2s1)C1CC1 | – | –
